S100A4 inh HTS = inhibitors of S100A4-myosin IIA peptide binding, primary screen, biochemical, fluorescence polarization, TAMRA-MyoIIA peptide. 360,000 tested, 0.14% active. inhibition, % at 10.7 µM. Protein S100-A4 (Homo sapiens), P26447;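 active = mean inhibition of at least 70% across replicates, with every replicate also reaching that level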
Target sequence (P26447 whole entry, looked up): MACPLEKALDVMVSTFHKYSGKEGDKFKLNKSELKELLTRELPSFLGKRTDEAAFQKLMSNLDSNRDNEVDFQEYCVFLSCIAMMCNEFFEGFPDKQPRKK
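Test system – S100A4 monomer (human) · Compound – single-point compound testing · Schedule – 5 min incubation before reading · Probe or stimulus – TAMRA-labelled myosin IIA heavy-chain peptide probe, 5 nM · Benchmarks – neutral control DMSO, positive control TFP · Medium – Calcium-containing HEPES buffer, pH 7.2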
FGF22 binding = binders of human FGF22 protein, primary screen, FGF22 synaptogenesis inhibitor project, biophysical, thermal shift, single point | AID 651658, 2012 | activity (Tm shift, normalised), % at 9.99 µM | 340,000 tested, 1.5% active | Fibroblast growth factor 22 (Homo sapiens), Q9HCT0 | recombinant FGF22 thermal shift, SYPRO orange fluorescence; percent of sucrose octasulfate shift, DMSO zero;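 active = mean Tm shift, scaled 0 neutral to 100 positive control, at about 1.3% or above, every replicate too, limit read from the data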
Target sequence (Q9HCT0 whole entry, looked up): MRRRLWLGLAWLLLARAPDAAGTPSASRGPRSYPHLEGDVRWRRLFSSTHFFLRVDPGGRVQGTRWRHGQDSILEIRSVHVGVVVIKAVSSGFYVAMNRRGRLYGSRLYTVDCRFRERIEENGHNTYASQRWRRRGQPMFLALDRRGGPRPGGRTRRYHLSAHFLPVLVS
E-selectin induc = E-selectin induction in HUVECs, primary screen, imaging, HUVEC, immunofluorescence imaging, single point; 260,000 tested, 0.37% active; activation, % at 7.58 µM; normalized: neutral wells 0, TNF-alpha wells 100; AID 686992, 2013;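 active = mean E-selectin-positive cell signal at least 10% of the positive control, reached in at least 60% of replicates, without over 20% cell loss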
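assay system = HUVEC, human umbilical vein endothelial cells | input = 3,000 HUVEC seeded per well | medium = EGM-2 growth medium on 0.1% gelatin-coated wells | dosing = one compound dose added by pin transfer | signal = immunofluorescence imaging | read-out basis = % PE-positive cells | control set = TNF-alpha, DMSO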
miR-122 sensor = miR-122 Renilla sensor signal increase in Huh7, primary screen, miR-122 inhibitor project, cell-based, single point, plate reader; Huh7 miR-122 Renilla luciferase sensor, 48 h; neutral wells = 0, positive control = 100; activation (reporter increase), % at 12.5 µM; 340,000 tested, 0.3% active; AID 602342, 2012;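 active = mean replicate activation score at least 90 and every replicate individually at or above 90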;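 also: higher luciferase means less miR-122 activity so hits act as miR-122 inhibitors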
SIRT5 block = SIRT5 desuccinylase inhibitors, primary screen, biochemical, fluorescence imaging, single point, set 5; NAD-dependent protein deacylase sirtuin-5, mitochondrial (Homo sapiens), Q9NXA8; Purified SirT5, succinyl-peptide AMC, trypsin-coupled fluorescence; inhibition, % at 15 µM; 330,000 tested, 1.1% active; in the data active = inhibition above about 15%
Target sequence (Q9NXA8 whole entry, looked up): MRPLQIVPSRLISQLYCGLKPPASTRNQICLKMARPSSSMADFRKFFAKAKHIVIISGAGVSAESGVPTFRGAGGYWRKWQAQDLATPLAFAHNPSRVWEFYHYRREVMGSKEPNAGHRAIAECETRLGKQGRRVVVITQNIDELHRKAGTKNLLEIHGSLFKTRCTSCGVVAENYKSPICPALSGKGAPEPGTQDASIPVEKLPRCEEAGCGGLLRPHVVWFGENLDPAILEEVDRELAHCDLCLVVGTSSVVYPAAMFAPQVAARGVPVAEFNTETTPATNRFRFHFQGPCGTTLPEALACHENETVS
* = called active by the depositor; nt = no result shown; [ ] = another dose, or the depositor's remark. Sampled rows, rich in hits. Any-hit rate of the full collection: about 2.5%.

SMILES	S100A4 inh HTS	FGF22 binding	E-selectin induc	miR-122 sensor	SIRT5 block
CC(C)NC(=O)Nc1ccc2c(c1)C(=O)N([C@H](C)CO)C[C@@H](C)[C@H](CN(C)Cc1ccc(-c3ccccc3)cc1)O2	4	0	3	3[16.7 µM]	14
C[C@@H]1CN([C@H](C)CO)C(=O)c2cc(C#CC3CCCCC3)cnc2O[C@@H]1CN(C)C	nt	nt	0	-9[16.7 µM]	nt
COc1ccc([Si](C)(C)[C@H]2[C@H](CCO)O[C@@]3(C(=O)N(Cc4ccccc4)c4ccc(NC(C)=O)cc43)[C@@H]2C)cc1	6	0	nt	nt	3
CCCC1(C)SC(NC(C)=O)=NN1C(C)=O (centres undefined)	nt	nt	nt	2	nt
O=C(CN1C(=O)/C(=C/c2ccco2)SC1=S)Nc1ccc(O)c(C(=O)O)c1	-24	nt	nt	-10	53*
C[C@@H]1CN([C@H](C)CO)C(=O)c2cccc(NC(=O)c3nc4ccccc4s3)c2O[C@@H]1CN(C)Cc1ccc(C(F)(F)F)cc1	-5	-1	-1	-8[16.7 µM]	25*
CC(C)CC#Cc1ccc2c(c1)O[C@@H](CN(C)Cc1ccccc1F)[C@@H](C)CN([C@H](C)CO)S2(=O)=O	-15	0	1	-1[16.7 µM]	1
C[C@H]1CN([C@@H](C)CO)C(=O)Cc2cc(NC(=O)Nc3ccc(F)cc3)ccc2O[C@H]1CN(C)C(=O)Nc1ccc(F)cc1	7	-1	1	2[16.7 µM]	16*
Cc1noc(C)c1NC(=O)Nc1ccc2c(c1)CC(=O)N([C@H](C)CO)C[C@H](C)[C@@H](CN(C)Cc1ccc(Oc3ccccc3)cc1)O2	nt	0	-11	1[16.7 µM]	nt
CCCNC(=O)C[C@@H]1CC[C@H]2[C@@H](COc3ccc(NC(=O)CCC)cc3C(=O)N2C)O1	-11	0	0	-1[16.7 µM]	-2
Cc1ccc(CNc2nc(NC(C)C)nc3ccsc23)c(C)c1	16	-1	0	-4	21*
Cc1cccc(S(=O)(=O)N2C[C@H](O)COC[C@@H]3O[C@H](CC(=O)NCc4ccncn4)CC[C@H]32)c1	14	0	0	3[16.7 µM]	2
CN(C)C(=O)c1ccc(-c2ccc3c(c2)[C@H]2[C@H](CCN2C(=O)C2CC2)[C@@H](CO)N3C)cc1	-2	0	0	-21[16.7 µM]	6
Cc1cc(C)c(S(=O)(=O)N2CCN(C(=O)c3cccs3)CC2)c(C)c1	1	43*	0	-7	1
CCCC(=O)Nc1nc2ccc(S(=O)(=O)N3CCCCC3)cc2s1	-2	0	1	118*	-5
Cc1ccc2nc(N(CCCN(C)C)C(=O)c3ccc(S(=O)(=O)N4CCCCCC4)cc3)sc2c1	-1	0	5	1	-2
O=C(O)CSc1nnc(C2CC2)n1-c1ccccc1	nt	nt	-3	-8	nt
Cc1ccc(S(=O)(=O)NC[C@@H]2CC[C@@H]3[C@@H](CN3Cc3cc(-c4ccccc4)on3)O2)cc1	-2	nt	nt	nt	-3
C/C=C/c1ccc2c(c1)O[C@H](CN(C)CC1CC1)[C@H](C)CN([C@H](C)CO)S2(=O)=O	nt	nt	0	-6[16.7 µM]	nt
CC(C)n1nc(C(=O)Nc2cccc(S(=O)(=O)NCc3ccco3)c2)c2ccccc2c1=O	-4	0	3	99*	-3
C[C@H]1CN([C@@H](C)CO)C(=O)c2cc(N(C)C)ccc2O[C@H]1CN(C)S(C)(=O)=O	3	-1	0	2[16.7 µM]	-1
C[C@H]1CN([C@@H](C)CO)C(=O)c2cc(NC(=O)Cc3cn(C)c4ccccc34)ccc2O[C@@H]1CN(C)CC1CC1	18	0	0	nt	6
O=C(CCCCC(=O)OC1CCCCC1)OC1CCCCC1	-4	43*	1	-8	nt
Cc1ccccc1S(=O)(=O)N1CCCCN2[C@H](CO)[C@H](c3ccc(-c4ccccc4)cc3)[C@H]2C1	-3	0	nt	48[16.7 µM]	17*
Nc1ccc(SCc2cccnc2)cc1	-3	-1	0	4	-1
SMILES	S100A4 inh HTS	FGF22 binding	E-selectin induc	miR-122 sensor	SIRT5 block
Cc1cccc(C)c1NC(=O)C1(N2C(=O)CC2c2ccccc2)CCCCC1 (centres undefined)	5	44*	nt	nt	-1
CC=Cc1ccc2n(c1=O)C[C@@H]1[C@@H](CO)[C@H](C(=O)NCCc3cn(C)cn3)[C@H]2N1C(=O)C1CC1 (mixture of isomers)	-2	0	0	2[16.7 µM]	-10
COc1ccc(C(NC(=O)C2CCN(CCc3ccccc3)CC2)c2ccccn2)cc1 (centres undefined)	-7	0	0	-2	15*
COc1ccc(NS(=O)(=O)c2cccc(NC(=O)c3ccccn3)c2)cc1	-2	0	0	34	-6
C/C(=N\NC(N)=O)c1ccc(-n2ccnc2)cc1	3	0	-1	-4	22*
CCOC(=O)c1nn(C)c2[nH]c(=O)n(C)c(=O)c12	0	44*	0	nt	nt
CCCCCCOc1ccc(N2C(=O)CC(N3CCN(CCN=CC4C(=O)CC(C)(C)CC4=O)CC3)C2=O)cc1 (centres undefined)	1	0	nt	nt	112*
COC(=O)c1ccc(NS(=O)(=O)c2cc(C)ccc2OC)cc1	nt	nt	nt	150*	nt
COc1ccc(CN(C)C(C)C(=O)Nc2ccc(S(=O)(=O)N3CCOCC3)cc2)c(OC)c1 (centres undefined)	-3	0	6	nt	17*
C[C@H](CO)N1C[C@H](C)[C@@H](CN(C)Cc2ccncc2)Oc2ccc(NC(=O)C3CC3)cc2C1=O	nt	nt	nt	4[16.7 µM]	nt
CO[C@H]1CN(C)C(=O)c2cc(NC(=O)C3CC3)ccc2OC[C@H](C)N(C(=O)c2ccccc2F)C[C@@H]1C	-5	0	0	nt	10
COc1ccc(-c2noc(CN(C)CCC3CCCCO3)n2)cc1 (centres undefined)	-5	1	nt	0	-3
C[C@@H]1CN([C@H](C)CO)C(=O)c2cc(Br)cnc2O[C@H]1CN(C)S(=O)(=O)c1ccc(F)cc1	-3	0	0	13[16.7 µM]	-1
CO[C@@H]1CN(C)C(=O)c2ccc(NC(=O)c3nc4ccccc4s3)cc2OC[C@@H](C)N(Cc2cccnc2)C[C@H]1C	nt	nt	0	-18[16.7 µM]	102*
Cc1nc2ccc(S(=O)(=O)N(C)CC(=O)Nc3ccccc3F)cc2s1	0	44*	0	nt	-10
COc1ccccc1-c1cn(CC[C@H]2CC[C@H](NC(=O)Cc3ccccn3)[C@@H](CO)O2)nn1	-14	0	-1	nt	3
Cc1ccc(N(CN2C(=O)c3ccccc3C2=O)C(=O)c2ccc([N+](=O)[O-])cc2[N+](=O)[O-])cc1	2	0	1	nt	112*
O=C1CSCN1c1ccccc1	5	0	nt	nt	0
